Data: ChEMBL document CHEMBL5036309, “Orally Active Peptide Vector Allows Using Cannabis to Fight Pain While Avoiding Side Effects” (J Med Chem, 2021)
Calls of active or inactive are those of the source. Square brackets hold non-standard residues; d marks the D form. Peptide text beside a SMILES is read from it.

How the values were obtained:
HEK293T [1] = assay: Inhibition of human c-YFP fused CB1R/n-YFP fused 5HT2A receptor heterodimer formation expressed in HEK293 cells assessed as increase in pERK level preincubated for 15 mins followed by DOI stimulation for 7 mins by microplate reader method; assay type: cell-based; details: time 22.0 min
BEND3 = assay: Induction of BBB translocation in mouse BEND3 cells measured after 24 hrs by fluorescence analysis; assay type: functional, cell-based
Summary of the method: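 5(6)-Carboxyfluorescein-labeled peptides were applied to a transwell BBB model of bEnd.3 cells. Translocation (%) was measured as fluorescence in the basolateral chamber after 24 h, with a trans-BBB peptide as positive control. Barrier integrity was checked afterward by FD4 dextran permeability. Mean ± SEM, n = 3–6, independent cultures on different days.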

HEK293T [2] = assay: Inhibition of human c-YFP fused CB1R/n-YFP fused 5HT2A receptor heterodimer formation expressed in HEK293T cells assessed as decrease in forskolin induced cAMP level preincubated for 15 mins forskolin and DOI stimulation and measured after 15 mins by HTRF assay; assay type: cell-based; details: time 30.0 min
HEK293T [3] = assay: Inhibition of human c-YFP fused CB1R/n-YFP fused 5HT2A receptor heterodimer formation expressed in HEK293T cells assessed as increase in pERK level preincubated for 15 mins followed by WIN 55,212-2 stimulation for 7 mins by microplate reader method; assay type: cell-based; details: time 22.0 min
HEK293T [4] = assay: Inhibition of human c-YFP fused CB1R/n-YFP fused 5HT2A receptor heterodimer formation expressed in HEK293T cells assessed as decrease in forskolin induced cAMP level preincubated for 15 mins forskolin and WIN 55,212-2 stimulation and measured after 15 mins by HTRF assay; assay type: cell-based; details: time 30.0 min
HEK293T [5] = assay: Inhibition of human c-YFP fused CB1R/n-YFP fused 5HT2A receptor heterodimer formation transfected in human HEK293T cells at 4 uM incubated for 4 hrs by BIFC assay; assay type: cell-based
Summary of the method: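 HEK-293T cells were cotransfected 48 h with 5HT2AR-cYFP and CB1R-nYFP (4 μg cDNA each, polyethylenimine), then treated with 4 μM peptide or vehicle for 4 h at 37 °C. Reconstituted YFP Venus was read on 20 μg protein at 530 nm emission with 400 nm excitation, minus the fluorescence of non-expressing cells. Mean ± SEM, n = 10–30.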

[6] = Drug internalization in mouse BEND3 cells by confocal microscopic analysis; assay type: ADME, cell-based
Summary of the method: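 bEnd.3 mouse brain endothelial cells were exposed to 5(6)-carboxyfluorescein-labeled peptides and counterstained with Hoechst 33342 and CellMask Deep Red membrane stain. Imaging used point-scanning confocal microscopy with a 63× oil objective, 405 nm excitation for the stains and 488 nm for the peptide.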

Mus musculus [7] = assay: Protection against THP-induced amnesic effect in mouse assessed as reduction in memory impairment at 20 mg/kg, iv pretreated for 30 mins followed by THP addition; assay type: functional, organism-based
Summary of the method: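 V-maze novel object recognition. Day 1 was 9 min habituation. Day 2 was 9 min training with two identical objects. Peptide was given IV (20 mg/kg) or orally (5, 10, 20 mg/kg) right after training, then IP THC 3 mg/kg or vehicle 30 min later. The 9 min test came 24 h later with one object replaced. Discrimination index = (novel − familiar)/total exploration time; exploration meant the nose oriented within 2 cm of the object. Fisher LSD.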

Mus musculus [8] = assay: Analgesic activity in mouse assessed as pain response at 20 mg/kg, iv pretreated with compound for 30 mins followed by THP addition and measured after 60 mins by hot plate test; assay type: functional, organism-based; details: time 90.0 min
Summary of the method: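 Mice got peptide or vehicle IV (20 mg/kg) or orally by gavage (5, 10, 20 mg/kg) 30 min before IP THC 10 mg/kg (vehicle 5% ethanol, 5% Cremophor-EL, 90% saline). Latency to jump on a 52 ± 0.5 °C hot plate was read 60 min after THC, with a 240 s cutoff. Mean ± SEM, n = 10–12 (IV) or 5–8 (oral); Fisher LSD.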

| Drug uptake [6] | Compound | inhibition (HEK293T [1]) | Activity (BEND3) | inhibition (HEK293T [2]) | inhibition (HEK293T [3]) | inhibition (HEK293T [4]) | inhibition (HEK293T [5]) | Activity (Mus musculus [7]) | Activity (Mus musculus [8]) |
| --- | --- | --- | --- | --- | --- | --- | --- | --- | --- |
|  | CC[C@H](C)[C@H](NC(=O)[C@H](Cc1ccc(O)cc1)NC(=O)[C@H](CCSC)NC(=O)[C@H](Cc1ccc(O)cc1)NC(=O)[C@H](C)NC(=O)[C@H](Cc1ccc(O)cc1)NC(=O)[C@@H](N)C(C)C)C(=O)N[C@@H](CC(C)C)C(=O)N[C@@H](Cc1c[nH]c2ccccc12)C(=O)N[C@H](CO)C(=O)N[C@H](CCCCN)C(=O)N[C@H](CO)C(=O)N[C@H](CCCCN)C(=O)N[C@H](CO)C(=O)N[C@H](CCCCN)C(N)=O (H-VYAYMYILW[dS][dK][dS][dK][dS][dK]-NH2) | Active | Active | Active | Active | Active |  |  |  |
| Active | CC[C@@H](C)[C@@H](NC(=O)CNC(=O)[C@@H](C)N)C(=O)N[C@H](CC(C)C)C(=O)N[C@H](CCCCN)C(=O)N[C@H](CCCNC(=N)N)C(=O)N[C@H](Cc1c[nH]c2ccccc12)C(=O)N[C@@H](C(=O)N[C@@H](C(=O)N[C@H](CC(C)C)C(=O)N[C@@H](C(=O)N[C@H](CC(C)C)C(=O)N[C@@H](C(=O)N[C@H](CC(C)C)C(=O)N[C@@H](C(=O)N[C@H](CCCCN)C(N)=O)[C@H](C)O)C(C)C)[C@H](C)CC)C(C)C)C(C)C (H-[dA]G[dI][dL][dK][dR][dW][dV][dV][dL][dI][dL][dV][dL][dT][dK]-NH2) |  | Active |  |  |  | Active | inactive | Active |
|  | CC[C@@H](C)[C@@H](NC(=O)CNC(=O)[C@@H](C)NC(=O)[C@H](Cc1c[nH]c2ccccc12)NC(=O)[C@H](CC(C)C)NC(=O)[C@@H](NC(=O)[C@H](Cc1ccc(O)cc1)NC(=O)[C@H](CCSC)NC(=O)[C@H](Cc1ccc(O)cc1)NC(=O)[C@H](C)NC(=O)[C@H](Cc1ccc(O)cc1)NC(=O)[C@@H](N)C(C)C)[C@@H](C)CC)C(=O)N[C@H](CC(C)C)C(=O)N[C@H](CCCCN)C(=O)N[C@H](CCCNC(=N)N)C(=O)N[C@H](Cc1c[nH]c2ccccc12)C(N)=O (H-VYAYMYILW[dA]G[dI][dL][dK][dR][dW]-NH2) | Active | Active | Active | Active | Active |  |  |  |
|  | H-GRKKRRQRRRKTLVLILVVLIICWGPLLAIMVYDVF-NH2 | Active |  |  | Active | Active | Active |  |  |
|  | H-VYAYMYILWAGILKRW-NH2 | Active |  | Active | Active | Active |  |  |  |
|  | COc1cccc([C@H](O)C2CCN(CCc3ccc(F)cc3)CC2)c1OC | inactive |  | inactive | inactive | inactive |  |  |  |
|  | H-RKRKTLVLILVV-NH2 | Active |  | Active | Active | Active |  |  |  |
|  | Cc1c(C(=O)NN2CCCCC2)nn(-c2ccc(Cl)cc2Cl)c1-c1ccc(Cl)cc1 | inactive |  | inactive | inactive | inactive |  |  |  |
|  | H-SKSKSKKTLVLILVV-NH2 | Active |  | Active | Active | Active |  |  |  |
|  | H-VYAYMYILWGRKKRRQRRR-NH2 | Active |  | Active | Active | Active | Active |  |  |
|  | H-GRKKRRQRRRKTLVLILVV-NH2 | Active |  | Active | Active | Active | Active |  |  |
|  | CC[C@H](C)[C@H](NC(=O)[C@H](CC(C)C)NC(=O)[C@@H](NC(=O)[C@H](CC(C)C)NC(=O)[C@@H](NC(=O)[C@H](CCCCN)NC(=O)[C@@H](CCCCN)NC(=O)[C@@H](CO)NC(=O)[C@@H](CCCCN)NC(=O)[C@@H](CO)NC(=O)[C@@H](CCCCN)NC(=O)[C@H](N)CO)[C@@H](C)O)C(C)C)C(=O)N[C@@H](CC(C)C)C(=O)N[C@H](C(=O)N[C@H](C(N)=O)C(C)C)C(C)C (H-[dS][dK][dS][dK][dS][dK]KTLVLILVV-NH2) | Active | Active | Active | Active | Active |  |  |  |
|  | CC[C@@H](C)[C@@H](NC(=O)CNC(=O)[C@@H](C)N)C(=O)N[C@H](CC(C)C)C(=O)N[C@H](CCCCN)C(=O)N[C@H](CCCNC(=N)N)C(=O)N[C@H](Cc1c[nH]c2ccccc12)C(=O)N[C@@H](CCCCN)C(=O)N[C@H](C(=O)N[C@@H](CC(C)C)C(=O)N[C@H](C(=O)N[C@@H](CC(C)C)C(=O)N[C@H](C(=O)N[C@@H](CC(C)C)C(=O)N[C@H](C(=O)N[C@H](C(N)=O)C(C)C)C(C)C)[C@@H](C)CC)C(C)C)[C@@H](C)O (H-[dA]G[dI][dL][dK][dR][dW]KTLVLILVV-NH2) | Active | Active | Active | Active | Active |  |  |  |
|  | H-VYAYMYILWSKSKSK-NH2 | Active |  | Active | Active | Active |  |  |  |
|  | H-ETYLMFWIGVTSVLLLFIVYAYMYILWGRKKRRQRRR-NH2 | Active |  |  | Active | Active | Active |  |  |
|  | H-AGILKRWKTLVLILVV-NH2 | Active |  | Active | Active | Active |  |  |  |
|  | H-VYAYMYILWRKR-NH2 | Active |  | Active | Active | Active |  |  |  |
|  | CC[C@H](C)[C@H](NC(=O)[C@@H](NC(=O)[C@@H]1CCCN1C(=O)[C@H](CC(N)=O)NC(=O)[C@@H](NC(=O)[C@@H](NC(=O)[C@H](CO)NC(=O)[C@H](CC(N)=O)NC(=O)[C@H](CC(C)C)NC(=O)[C@H](CC(C)C)NC(=O)[C@H](CS)NC(=O)[C@H](CC(C)C)NC(=O)[C@H](CCSC)NC(=O)[C@H](CO)NC(=O)[C@H](CS)NC(=O)[C@H](Cc1ccccc1)NC(=O)[C@H](C)NC(=O)[C@H](Cc1ccccc1)NC(=O)[C@@H](NC(=O)[C@@H](NC(=O)[C@H](CCCCN)NC(=O)[C@@H](NC(=O)[C@@H](N)CC(C)C)[C@@H](C)CC)[C@@H](C)O)C(C)C)[C@@H](C)O)C(C)C)[C@@H](C)CC)C(=O)N[C@@H](Cc1ccc(O)cc1)C(=O)N[C@@H](C)C(=O)N[C@@H](CC(C)C)C(=O)N[C@@H](CCCNC(=N)N)C(=O)NCC(=O)N[C@@H](CCCNC(=N)N)C(=O)N[C@@H](CCCCN)C(=O)N[C@@H](CCCCN)C(=O)N[C@@H](CCCNC(=N)N)C(=O)N[C@@H](CCCNC(=N)N)C(=O)N[C@@H](CCC(N)=O)C(=O)N[C@@H](CCCNC(=N)N)C(=O)N[C@@H](CCCNC(=N)N)C(=O)N[C@@H](CCCNC(=N)N)C(N)=O (H-LIKTVFAFCSMLCLLNSTVNPIIYALRGRKKRRQRRR-NH2) | inactive |  |  | inactive | inactive | inactive |  |  |
